{"source": "paper PMC3822283", "about": "(Nature structural & molecular biology, 2013)", "key": {"p38α [1]": {"molecular_target": "p38α", "conditions": "time resolved FRET, non phospho p38α; ref Zhang et al., 2005; cited from earlier work"}, "p38 [2]": {"tested_on": "p38", "test": "p38 activation in adult rat ventricular myocytes", "type": "cell-based", "conditions": "ARVMs; peptides fused to TAT; immunoblot, Fig. 6c", "in_short": "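Rat ventricular myocytes were washed in M199 with penicillin, streptomycin, 2mM L-carnitine, 5mM creatine and 5mM taurine, pelleted at 100 g for 2 min and plated on laminin at 37°C in 5% CO2. After 1 h, non-adherent cells were removed and TAT-TAB1(371-416) peptides (WT, A/B mutant, scrambled) added in fresh medium. Immunoblots used dual-phospho p38 (Thr180/Tyr182; 1:4,000) and total p38 (1:15,000) antibodies, with ECL detection. One-way ANOVA, Bonferroni.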"}, "p38α [3]": {"molecular_target": "T1, p38α (Mus musculus, UniProt P47811)", "T1 sequence (P47811 whole entry)": "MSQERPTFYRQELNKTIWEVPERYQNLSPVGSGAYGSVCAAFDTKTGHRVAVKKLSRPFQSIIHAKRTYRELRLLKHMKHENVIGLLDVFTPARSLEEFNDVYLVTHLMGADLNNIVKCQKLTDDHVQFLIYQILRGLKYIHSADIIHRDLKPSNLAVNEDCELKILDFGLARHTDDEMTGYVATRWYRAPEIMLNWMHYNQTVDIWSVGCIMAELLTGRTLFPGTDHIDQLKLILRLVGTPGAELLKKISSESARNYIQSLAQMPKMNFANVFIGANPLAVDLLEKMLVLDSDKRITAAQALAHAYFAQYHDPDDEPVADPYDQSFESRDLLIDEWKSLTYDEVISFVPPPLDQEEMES", "test": "ITC binding to p38α", "conditions": "for association with p38α by ITC (in words): p38α alone, non phospho"}, "IRp38α": {"tested_on": "IRp38α", "test": "IRp38α co-expressed with TAB1 in HEK293 cells", "type": "cell-based", "conditions": "Fig. 1c", "in_short": "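HEK293 cells were co-transfected with TAB1 and either p38α (HA-tagged, WT) or the gatekeeper mutant IRp38α, then exposed to BIRB793. p38 and TAB1 phosphorylation were read by immunoblot: dual-phospho p38 (Thr180/Tyr182) 1:4,000, total p38 1:15,000, overnight at 4 °C, ECL detection. Quantitation is from three independent transfections as mean ± s.d., analysed by one-way ANOVA with Bonferroni.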"}, "[4]": {"tested_on": "isolated perfused mouse hearts", "test": "contractile function of isolated perfused mouse hearts", "in_short": "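Langendorff hearts from male C57BL/6 mice (pentobarbital 300mg/kg i.p., heparin 150 units) perfused at 80 mmHg with KHB (95% O2/5% CO2, 37°C). LV balloon EDP set 2-8 mmHg, paced 600 bpm. Inclusion required LVDP ≥60 mmHg and flow 1.5-3.5 ml/min. After 30 min baseline, coded TAT-TAB1 peptides at 15μM recirculated 15 min in 20 mL KHB. Preliminary runs used three concentrations (n=2). Two-way repeated-measures ANOVA, Bonferroni.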"}, "p38α [5]": {"tested_on": "p38α", "test": "co-transfection of HEK293 cells with TAB1 and p38α, p38 phosphorylation", "type": "cell-based"}, "[6]": {"tested_on": "p38 in wild-type (WT) hearts", "test": "p38 dual phosphorylation during global myocardial ischemia, WT hearts", "conditions": "WT mouse hearts, global ischemia 5, 10 and 15 mins; 10 μM"}, "[7]": {"tested_on": "p38 in hearts expressing the p38α Thr106Met gatekeeper mutant (IRα)", "test": "p38 activity during global myocardial ischemia, IRα hearts", "conditions": "IRα mouse hearts, global ischemia 5, 10 and 15 mins; 10 μM"}, "p38 [8]": {"tested_on": "p38", "test": "p38 dual phosphorylation in isolated perfused mouse hearts", "conditions": "15 mins exposure; immunoblot, Fig. 6g"}, "[9]": {"tested_on": "isolated adult rat cardiac myocytes", "test": "viability of adult rat ventricular myocytes", "type": "cell-based", "conditions": "ARVMs, later time points; peptides fused to TAT", "in_short": "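Laminin-plated adult rat ventricular myocytes in supplemented M199 at 37°C in 5% CO2 were exposed to fluorescein (FAM)-labelled TAT-TAB1(371-416) peptides. They were imaged by confocal microscopy at later time points. Cell death was scored as a rounded cell appearance with homogeneous distribution of the fluorescein label.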"}, "[10]": {"molecular_target": "[p38α:TAB1(1-438)]complex (Mus musculus, UniProt P47811)", "sequence (P47811 whole entry, one chain of several)": "as the sequence (P47811 whole entry) above", "test": "ITC binding to [p38α:TAB1"}, "p38α [11]": {"molecular_target": "T1, p38α", "test": "co-expression of p38α and TAB1 in E. coli, p38α phosphorylation", "type": "cell-based", "conditions": "western blot; Fig. 1d, 5d; inhibitors 10 μM", "in_short": "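Mouse p38α and TAB1 (full-length, 1-438 or 1-418) were co-expressed in E. coli from dual vectors, with p38α in the first MCS and TAB1 in the second. Controls were empty vector and p38α alone.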"}, "[12]": {"conditions": "peptides fused to TAT, 15 μM, 15 min, recirculated, n=5 mouse hearts per group"}}, "data": [{"molecule": "Nc1ncnc2c1ncn2[C@@H]1O[C@H](COP(=O)(O)OP(=O)(O)OP(=O)(O)O)[C@@H](O)[C@H]1O", "note": "[ATP]", "values": [{"measurement": "Kd", "setting": "p38α [1]", "result": "13 ± 5.5", "unit": "mM"}]}, {"molecule": "TAB1(371-416A/B) (EMSQPTPTPAPGGRVYPVSAPASSAQSTSKTSVTLSLGAPSQGQMV)", "values": [{"measurement": "p38 activation", "setting": "p38 [2]", "result": "but not TAB1(371-416A-B) caused p38 activation"}, {"measurement": "association with p38α by ITC (in words)", "setting": "p38α [3]", "result": "no binding was detected"}]}, {"molecule": "Cc1ccc(-n2nc(C(C)(C)C)cc2NC(=O)Nc2ccc(OCCN3CCOCC3)c3ccccc23)cc1", "note": "[BIRB796, reference compound]", "values": [{"measurement": "pattern of phosphorylation on inhibitor exposure, IRp38α coexpressed with TAB1", "setting": "IRp38α", "result": "altered"}, {"measurement": "inhibition of p38α on effects of perfusion with TAB1(371-416) (WT)", "setting": "[4]; LVDP and coronary flow, numbers per group WT=7 and WT+I=5, Fig. 6h", "result": "attenuates the effects of perfusion with TAB1(371-416)"}]}, {"molecule": "C[S+]([O-])c1ccc(-c2nc(-c3ccncc3)c(-c3ccc(F)cc3)[nH]2)cc1", "note": "(stereo not shown) [SB203580]", "values": [{"measurement": "effect of inhibitor on TAB1-enhanced p38α dual phosphorylation", "setting": "p38α [5]; WTp38α, HEK293 cells, Fig. 1b", "result": "SB203580-sensitive"}, {"measurement": "sensitivity of p38 dual phosphorylation to inhibitor", "setting": "[6]", "result": "sensitive"}, {"measurement": "p38 activity (phosphorylation of TAB1 and HSP27) with inhibitor", "setting": "[7]", "result": "p38 remained active"}]}, {"molecule": "GYGRKKRRQRRRGEMSQPTPTPAPGGRVYPVSVPYSSAQSTSKTSVTLSLVMPSQGQMV [TAT-TAB1(371-416)]", "values": [{"measurement": "p38 activation", "setting": "p38 [2]", "result": "caused p38 activation"}, {"measurement": "coronary flow", "setting": "[4]; 15 μM, 15 min, recirculated, n=5 mouse hearts per group", "result": "reduction in coronary flow"}, {"measurement": "developed pressure", "setting": "[4]; [12]", "result": "marked reduction in developed pressure"}, {"measurement": "end-diastolic pressure", "setting": "[4]; [12]", "result": "elevation in the end-diastolic pressure"}, {"measurement": "p38 dual phosphorylation in perfused hearts", "setting": "p38 [8]", "result": "p38 dual phosphorylation"}, {"measurement": "cell death", "setting": "[9]", "result": "cell death"}]}, {"molecule": "Nc1ncnc2c1ncn2[C@@H]1O[C@H](CO[P@](=O)(O)O[P@](=O)(O)O[P@@](=O)(O)S)[C@@H](O)[C@H]1O", "note": "[ATPγS]", "values": [{"measurement": "Kd", "setting": "[10]", "result": 0.0053, "unit": "mM"}, {"measurement": "affinity for p38α in the presence of TAB1(1-438) (in words)", "setting": "[10]; ITC, 1:1 stoichiometry", "result": "low μM affinity"}, {"measurement": "association with p38α by ITC (in words)", "setting": "p38α [3]", "result": "no measurable association by ITC"}]}, {"molecule": "TAB1: TGF-β-activated protein kinase 1 (TAK1) binding protein 1, scaffold protein (EMSQPTPTPAPGGRVYPVSVPYSSAQSTSKTSVTLSLVMPSQGQMV)", "values": [{"measurement": "p38α dual phosphorylation on co-expression in HEK293 cells", "setting": "p38α [5]; western blot, three independent transfections", "result": "enhanced p38α dual phosphorylation"}, {"measurement": "p38α phosphorylation on co-expression in E. coli", "setting": "p38α [11]", "result": "enhanced"}]}, {"molecule": "GYGRKKRRQRRRGEMSQPTPTPAPGGRVYPVSAPASSAQSTSKTSVTLSLGAPSQGQMV [TAT-TAB1(371-416A/B)]", "values": [{"measurement": "maximum concentration that did not cause discernible contractile dysfunction", "setting": "[4]; isolated mouse heart, preliminary experiments", "result": 15, "unit": "µM"}]}, {"molecule": "TAB1(1-438): recombinant mouse TAB1(1-438), N-terminal HexaHistidine tag and TEV site (protein) MAAQRRSLLQSEQQPSWTDDLPLCHLSGVGSASNRSYSADGKGTESHPPEDNWLKFRSENNCFLYGVFNGYDGNRVTNFVAQRLSAELLLGQLNTEHTEADVRRVLLQAFDVVERSFLESIDDALAEKASLQSQLPEGVPQHQLPPQYQKILERLKALEREISGGAMAVVAVLLNSKLYVANVGTNRALLCKSTVDGLQVTQLNMDHTTENEDELFRLSQLGLDAGKIKQMGVICGQESTRRIGDYKVKYGYTDIDLLSAAKSKPIIAEPEIHGAQPLDGVTGFLVLMSEGLYKALEAAHGPGQANQEIAAMIDTEFAKQTSLDAVAQAVVDRVKRIHSDTFASGGERAKFCPRHEDMTLLVRNFGYPLGEMSQPTPTPAPGGRVYPVSVPYSSAQSTSKTSVTLSLVMPSQGQMVNGSHSASTLDEATPTLTNQSPT", "values": [{"measurement": "−TΔS", "setting": "p38α [3]; 25°C, ΔG = ΔH-TΔS", "result": 5.1, "unit": "kcal/mol"}, {"measurement": "association with p38α by ITC (in words)", "setting": "p38α [3]", "result": "binding affinity in the low micromolar range"}]}]}
